Source: PubChem BioAssay
Hits are enriched below; roughly 2.5% of the tested compounds scored in any of these assays.
TRPC4 PAM: allosteric potentiators of mouse TRPC4 channel; HEK293 TRPC4beta/mu-opioid, DAMGO EC20, Fluo-4 Ca2+ flux; stronger effect = higher value; 0.42% of 310,000 active; B-score at 10 µM;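 active = B-score of calcium response area above 5 SD of library B-scores, with initial fluorescence ratio within 5 SD of library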;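 note: B-score of integrated fluorescence ratio over time as area under calcium response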
Target sequence (Q9QUQ5 whole entry, looked up): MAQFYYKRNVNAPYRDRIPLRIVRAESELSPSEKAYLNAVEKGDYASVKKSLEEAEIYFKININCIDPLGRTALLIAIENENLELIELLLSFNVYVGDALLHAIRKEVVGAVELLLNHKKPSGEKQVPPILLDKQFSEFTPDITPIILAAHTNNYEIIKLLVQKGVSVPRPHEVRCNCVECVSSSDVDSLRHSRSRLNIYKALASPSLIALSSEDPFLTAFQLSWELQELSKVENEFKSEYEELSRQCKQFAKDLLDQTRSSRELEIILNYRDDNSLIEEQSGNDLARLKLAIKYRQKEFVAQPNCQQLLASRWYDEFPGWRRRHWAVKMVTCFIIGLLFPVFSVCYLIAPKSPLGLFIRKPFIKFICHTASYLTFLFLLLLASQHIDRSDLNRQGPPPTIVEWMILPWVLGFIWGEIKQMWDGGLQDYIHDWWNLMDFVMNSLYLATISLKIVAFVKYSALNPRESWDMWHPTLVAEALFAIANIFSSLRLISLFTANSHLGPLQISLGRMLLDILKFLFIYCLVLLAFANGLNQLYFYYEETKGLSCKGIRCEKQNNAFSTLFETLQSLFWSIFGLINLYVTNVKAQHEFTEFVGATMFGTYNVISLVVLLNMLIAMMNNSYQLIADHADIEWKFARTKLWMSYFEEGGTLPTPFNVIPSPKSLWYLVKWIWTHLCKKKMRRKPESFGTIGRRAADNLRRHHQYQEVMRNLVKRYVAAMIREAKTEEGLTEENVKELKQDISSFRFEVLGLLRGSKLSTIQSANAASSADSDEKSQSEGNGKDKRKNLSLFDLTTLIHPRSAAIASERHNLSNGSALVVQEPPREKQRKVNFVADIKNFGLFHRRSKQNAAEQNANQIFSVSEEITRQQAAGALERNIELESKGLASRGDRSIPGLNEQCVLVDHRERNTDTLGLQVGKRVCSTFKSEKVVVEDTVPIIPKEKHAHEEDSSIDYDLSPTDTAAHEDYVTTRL
TRPC4 block: TRPC4 (mouse) channel inhibition; Q9QUQ5; HEK293 TRPC4beta/mu-opioid, DAMGO-evoked Fluo4 calcium flux; stronger effect = lower value; B-score at 10 µM; 0.39% of 300,000 active; AID 2247;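 active = B-score over 3 SD under the library average, no early fluorescence shift, positive overall ratio signal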
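Assay system: HEK293 cells with stable TRPC4beta plus mu-opioid receptor expression. Dosing: single dose. Measured by: Fluo4 Ca2+ flux fluorescence. Also added: DAMGO in two steps, submaximal then maximal. Read-out: B score from integrated Fluo4 fluorescence ratio.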
TRPC6 inh: blocks the mouse TRPC6 cation channel. HEK293-TRPC6, membrane potential dye, ACh-evoked depolarization; stronger effect = lower value. B-score at 10 µM. 1.1% of 310,000 active;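 active = B-score under library mean minus 3 SD, initial fluorescence not abnormally high, positive integrated signal ratio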;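 note: B-score derived from integrated fluorescence ratio over the kinetic read; more negative B-score means stronger inhibition of depolarization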
Platelet DG rel: modulates dense granule release in human platelets; inhibition, %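 (compounds screened at 7.5 µM in platelet-rich plasma)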; human platelet-rich plasma, SFLLRN dense granule ATP release, luminescence; 0.22% of 300,000 active;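 active = mean replicate score, as percent of positive control, at or above 50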
TRPC4 agonist: opens the mouse TRPC4 cation channel. Q9QUQ5. HEK293 TRPC4beta/mu-opioid, Fluo4 calcium fluorescence; stronger effect = higher value. B-score at 10 µM. 0.49% of 310,000 active. AID 2237;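 active = B-score above 5 SD of library B-scores, and initial fluorescence ratio not above library mean plus 5 SD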;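 note: positive B-score marks a calcium rise read as TRPC4 activation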
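Assay system: HEK293 stable line with TRPC4beta plus mu-opioid receptor. Times: dye 45 min RT, read 110 s. Measured by: kinetic Fluo4 calcium fluorescence. Measure: B score of integrated ratio. Controls: assay buffer as low control, maximal DAMGO as high control.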
TRPC6 activator: mouse TRPC6 channel activation; 0.13% of 310,000 active; AID 2550; HEK293-TRPC6 membrane potential dye fluorescence; stronger effect = higher value; B-score at 10 µM; Q61143;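 active = B-score of the integrated fluorescence ratio above library mean plus 3 SD, and starting fluorescence ratio within library mean plus 5 SD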;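 note: higher score means more depolarization so channel activation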
TRPC4 spec 2: mouse TRPC4 off-target activity of TRPC6 inhibitors, second screen; shares compounds with TRPC6 inh; HEK293 TRPC4/MOR, membrane potential dye fluorescence; channel activated by saturating DAMGO dose; inhibition, % at 10 µM; 42% of 920 active; AID 2776;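 active = compounds whose fluorescence signal differed from control wells by over 3 SD, either direction, in both duplicate plates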
TRPC4 spec: tests whether TRPC6 inhibitors also affect mouse TRPC4 | shares compounds with TRPC6 inh | HEK293 TRPC4/mu-opioid, membrane potential fluorescence | activity change, negative = inhibition, % at 10 µM | 61% of 920 active | AID 2777;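 active = rise or fall in signal beyond 3 SD of buffer-only wells in both replicate plates, either sign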;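 note: integrated kinetic ratio of fluorescence range over baseline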
HEK293 MPD ctr 2-1: second counter-screen for TRPC6 inhibitors: parental HEK293 cells | shares compounds with TRPC6 inh | parental HEK293 membrane potential dye fluorescence; maximal acetylcholine challenge after compound addition | signal change vs control, % at 10 µM | 31% of 920 active;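 active = membrane potential signal moving either way by over 3 SD of the maximum-effect control, in both duplicate plates, meaning non-specific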
HEK293 MPD ctr-1: counter-screen for TRPC6 inhibitors: effect in parental HEK293 cells | membrane potential signal change, % at 10 µM | parental HEK293 membrane potential dye fluorescence | shares compounds with TRPC6 inh | 60% of 920 active;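 active = membrane potential signal shifting up or down by more than 3 SD of buffer-only wells, on both duplicate plates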
HEK293 MPD ctr-2: checks TRPC6 modulator effects in parental HEK293 cells | shares compounds with TRPC6 inh | membrane potential dye fluorescence | membrane potential signal change, % at 10 µM | 51% of 2,400 active;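 active = membrane potential signal moves up or down beyond 5 SD from buffer-only wells, on both duplicate plates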
HEK293 MPD ctr 2-2: parental HEK293 nonspecific activity of TRPC6 modulators, second screen; inhibition, % at 10 µM; membrane potential dye fluorescence; after compound, maximal acetylcholine stimulation; 14% of 2,400 active; shares compounds with TRPC6 inh;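 active = membrane potential signal drops by more than 5 SD from the mean control signal, in both duplicate plates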;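 note: plate controls were acetylcholine ECmax control wells for no effect and buffer only wells for full effect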
TRPC4/MOR mod: mouse TRPC4 off-target activity of TRPC6 modulators. 69% of 2,400 active. percent change from control (negative = decrease, positive = increase), % at 10 µM. shares compounds with TRPC6 inh. HEK293 TRPC4/mu-opioid, membrane potential fluorescence;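 active = membrane potential signal moved up or down beyond 5 SD of buffer control wells, in both duplicate plates, actives on both sides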;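 note: plate controls were assay buffer wells for no effect and DAMGO maximal-effect wells for full effect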
TRPC4 ctr inh 2: second check of whether TRPC6 modulators also affect mouse TRPC4. inhibition, % at 10 µM. HEK293 TRPC4/mu-opioid, membrane potential dye fluorescence; stimulated with maximal-effect DAMGO. 55% of 2,400 active. shares compounds with TRPC6 inh. AID 488928;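 active = drop in membrane potential signal beyond 5 SD of the control wells in both duplicate plates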;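 note: TRPC4 counter screen for TRPC6 hits run under conditions tuned for TRPC6 not TRPC4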
TRPC6 block conf: mouse TRPC6 inhibitor confirmation; shares compounds with TRPC6 inh; HEK293-TRPC6, membrane potential dye, ACh-evoked depolarization; inhibition, % at 10 µM; 43% of 3,300 active; AID 488960;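 active = fluorescence ratio falls more than 5 SD below the full-stimulation control mean, in both duplicate runs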;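 note: integrated fluorescence ratio of peak minus minimum over baseline after agonist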
TRPC6 act conf: mouse TRPC6 activator confirmation; 11% of 2,800 active; shares compounds with TRPC6 inh; activation, % at 10 µM; AID 488961; HEK293-TRPC6 membrane potential dye fluorescence, FDSS;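 active = ratio signal rise beyond 5 SD above unstimulated control wells' mean, seen in both duplicate runs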;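 note: plate controls were buffer EC0 wells for no effect and acetylcholine ECmax response for full effect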
* marks the source's active call; other numbers are inactive results; i = inactive; nt = no result shown.

SMILES	TRPC4 PAM	TRPC4 block	TRPC6 inh	Platelet DG rel	TRPC4 agonist	TRPC6 activator	HEK293 MPD ctr-2	HEK293 MPD ctr 2-2	TRPC4/MOR mod	TRPC4 ctr inh 2	TRPC6 block conf	TRPC6 act conf	others
CC(=O)NN1C(=O)/C(=C\c2ccccc2)SC1=S	i	i	i	3.1	i	i	nt	nt	nt	nt	nt	nt
Clc1cc2nc[nH]c2cc1Cl	i	i	i	-4.9	i	i	nt	nt	nt	nt	nt	nt
COc1ccc(N2CCN(C(=O)c3ccc(F)cc3)CC2)c([N+](=O)[O-])c1	i	i	i	-2.0	i	i	nt	nt	nt	nt	nt	nt
CC(C)Nc1ccc(Nc2ccnc3cc4ccccc4cc23)cc1	i	i	-6.23*	3.3	i	i	i	i	i	54.5%*	i	i
Cc1cccn2c(=O)c3cc(C(=O)NC4CCCC4)c(=N)n(CC4CCCO4)c3nc12 (stereo unspecified)	i	i	-5.76*	5.5	i	i	i	i	i	31.5%*	i	i
c1cncc(CNc2nc(-c3cccnc3)nc3ccccc23)c1	i	i	i	0.5	i	i	nt	nt	nt	nt	nt	nt
O=C(c1nc2ccccn2c1CNCCCn1nnc2ccccc21)N1CCOCC1	i	i	i	3.8	i	i	nt	nt	nt	nt	nt	nt
CCOC(=O)/C=c1\s/c(=C\c2ccc3cc(OC)ccc3c2)c(=O)n1CC(=O)NCc1ccc2c(c1)OCO2	i	i	i	-4.1	i	i	nt	nt	nt	nt	nt	nt
O=C(c1cc2ccccc2oc1=O)N1CCN(S(=O)(=O)c2ccccc2)CC1	i	i	i	-23.2	i	i	nt	nt	nt	nt	nt	nt
NC(=Nc1ccccc1)NC(=O)c1nc(Cl)c(N)nc1N	i	i	i	1.1	i	i	nt	nt	nt	nt	nt	nt
N#Cc1c(Cl)nsc1NC(=O)c1ccccc1	i	i	-5.29*	2.0	i	i	255.5%*	i	101.0%*	79.5%*	71.0%*	nt
CCOC(=O)c1ccc(-c2c(-c3ccc4c(c3)OCO4)noc2C)cc1F	i	nt	i	16.1	i	i	nt	nt	nt	nt	nt	nt
CCN(Cc1ccncc1)C(=O)c1cc(Br)cc(Br)c1O	i	i	i	-1.3	i	i	nt	nt	nt	nt	nt	nt
Cc1ccc(N/C(N)=N/c2nc(C)cc(N3CCCCC3)n2)c(C)c1	i	i	-8.95*	-3.6	i	i	339.0%*	i	74.5%*	66.0%*	82.5%*	nt
COc1ccc(S(=O)(=O)NC(C)C(=O)Nc2ccc3c(c2)OCCO3)cc1OC (stereo unspecified)	i	i	-6.1*	-2.6	i	i	i	i	i	i	i	i
Nc1nc(Nc2ccccc2)nc2ccccc12	i	i	-22*	59.0*	i	i	-199.5%*	90.5%*	-45.5%*	86.5%*	85.5%*	i
CN(C1=C(NC(=O)c2ccc(Cl)cc2)C(=O)c2ccccc2C1=O)c1ccccc1	i	i	-5.14*	6.3	i	i	-99.5%*	i	-31.5%*	65.0%*	i	i
CC1CCN(c2nc(/C=C/c3ccccc3)nc3ccccc23)CC1	i	i	-6.07*	3.9	i	i	i	i	-19.0%*	i	i	i
O=C(Nc1sc2c(c1C(=O)NCCCO)CCCC2)c1ccccc1	i	i	i	6.5	i	i	nt	nt	nt	nt	nt	nt
COc1ccc(NC(=O)CSc2nc3ccccc3nc2N2CCCC2)cc1Cl	i	i	i	6.4	i	i	nt	nt	nt	nt	nt	nt
c1ccc2c(c1)nc(N1CCCCCC1)c1ccccc12	i	i	i	16.5	i	i	nt	nt	nt	nt	nt	nt
COc1ccccc1OCC(O)Cn1c(=N)n(Cc2ccccc2)c2ccccc21 (stereo unspecified)	i	i	-6.41*	3.0	i	i	122.0%*	i	46.0%*	102.0%*	51.5%*	nt
N#CC1=C(N)S[C@@H](C(=O)c2ccc(F)cc2)[C@@H]1c1cccs1	i	i	-6.52*	-2.4	i	i	i	i	i	i	i	i
COc1ccc(C2c3cc(OC)c(OC)cc3CCN2C(=O)c2ccccc2Br)cc1OC (stereo unspecified)	i	i	i	-2.3	i	i	nt	nt	nt	nt	nt	nt
CN1C=C/C(=C\c2cc[n+](C)c3ccccc23)c2ccccc21	i	i	-5.79*	2.9	i	i	-265.0%*	i	-27.0%*	31.5%*	i	i
CNCC(O)COc1cccc(OC)c1 (stereo unspecified)	i	i	i	5.8	i	i	nt	nt	nt	nt	nt	nt
Cc1ccc(N2C(=O)CCSC23C(=O)Nc2ccccc23)cc1 (stereo unspecified)	i	i	-6.66*	0.9	i	i	nt	nt	nt	nt	i	i	TRPC4 spec 2=i;TRPC4 spec=i;HEK293 MPD ctr 2-1=i;HEK293 MPD ctr-1=i
